The results in this text go back to publication PMC2947195 (Biochemical Journal, 2010).

Numbering of substitutions follows the chain as printed.

Common to all, as to type: cell-based
One test has as its target T1, S313A hRFC (Homo sapiens, UniProt P41440, S313A).
T1 sequence (P41440 1-591 S313A): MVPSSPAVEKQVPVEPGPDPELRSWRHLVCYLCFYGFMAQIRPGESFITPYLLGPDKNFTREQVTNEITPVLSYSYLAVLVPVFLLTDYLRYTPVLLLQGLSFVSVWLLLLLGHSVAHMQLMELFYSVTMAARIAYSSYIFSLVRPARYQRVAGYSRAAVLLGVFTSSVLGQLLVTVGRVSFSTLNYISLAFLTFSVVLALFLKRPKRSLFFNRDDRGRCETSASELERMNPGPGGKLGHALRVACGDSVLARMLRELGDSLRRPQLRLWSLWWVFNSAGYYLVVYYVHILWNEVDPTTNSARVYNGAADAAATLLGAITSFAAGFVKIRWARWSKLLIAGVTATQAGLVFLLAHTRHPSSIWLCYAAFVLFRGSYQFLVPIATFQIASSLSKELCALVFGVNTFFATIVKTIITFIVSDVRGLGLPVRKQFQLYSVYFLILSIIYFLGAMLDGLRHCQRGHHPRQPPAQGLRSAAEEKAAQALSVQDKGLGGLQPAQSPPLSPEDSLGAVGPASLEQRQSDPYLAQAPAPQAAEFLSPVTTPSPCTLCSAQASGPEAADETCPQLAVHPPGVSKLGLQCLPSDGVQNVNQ
Briefly: [3H]MTX transport kinetics. Summed up: (§1)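 Human hRFC-null K500E (K562 subline) cells were electroporated (155 V, 1000 μF) with wt or Ser313-mutant hRFC. Stable clones were selected in soft agar with G418 (1 mg/ml). [3H]MTX uptake was measured over 180 s in HBSS at 37 °C in a shaking water bath and expressed as pmol/mg protein (Lowry). Kt and Vmax came from Lineweaver–Burk plots, with Vmax normalized to densitometric Western blot hRFC levels. Three experiments, means±S.E.M.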

The target of test [1] is T2, S313T hRFC (Homo sapiens, UniProt P41440, S313T).
T2 sequence (P41440 1-591 S313T): T1 sequence (P41440 1-591 S313A) with A313T
Kind of test: [3H]MTX uptake in transiently transfected R5 HeLa cells. Particulars: 0.5 μM [3H]MTX, 2 min, 37 °C, normalized to hRFC protein on Western blots. On the technique in general: Immunoblotting shows a protein as a band on a membrane.

Test [2] concerns the target T3, S313C hRFC (Ser^313 replaced with cysteine) (Homo sapiens, UniProt P41440, S313C).
T3 sequence (P41440 1-591 S313C): T1 sequence (P41440 1-591 S313A) with A313C
Briefly: [3H]MTX uptake in transiently transfected R5 HeLa cells. In a few lines:
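Human R5 HeLa cells (transport-defective) were transiently transfected with Lipofectamine Plus, split at 24 h and assayed 24 h later. Uptake of 0.5 μM [3H]MTX ran for 2 min at 37 °C in HSM buffer (20 mM Hepes, 235 mM sucrose, pH 7.14 with MgO). Uptake was stopped with ice-cold PBS and cells solubilized in 0.5 M NaOH. Values in pmol/mg protein were normalized to HA-blot hRFC levels. Three experiments, means±S.E.M.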

For test [3], the target named is T2, S313T hRFC. Briefly: [3H]MTX transport kinetics. Summed up:
as §1

Setting [4] is: K500E stable transfectant, mean±S.E.M., n=3.
Where [5] appears, read: Vmax normalized to relative hRFC level on Western blots.

In the case of `CN(Cc1cnc2nc(N)nc(N)c2n1)c1ccc(C(=O)N[C@@H](CCC(=O)O)C(=O)O)cc1` [MTX, methotrexate], the “Vmax (normalized)/Kt” value was 0.18 at S313A hRFC and 0.43 at S313T hRFC [3]. Also, the Kt at S313A hRFC (setting [4]) stood at 2.26 ± 0.44 µM; at S313T hRFC [3] (setting [4]), 2.11 ± 0.54 µM. Moreover, the “Normalized Vmax” value is reported as 0.41±0.03 on S313A hRFC (setting [5]) and 0.91±0.16 on S313T hRFC [3] (setting [5]). Also, on S313T hRFC [1], the “[3H]MTX transport activity relative to wt hRFC” value is reported as ~ 8%. In addition, in test [2], the MTX transport entry is “abolished”.
